In series [1] the test system is MCF7. Put plainly: Cytotoxicity against human MCF7 cells assessed as cell growth after 2 days by sulforhodamine B assay. Format: functional. Conditions: MCF7, 48 h. The essentials: (§1)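 NCI cell lines were run by the Monks method: cells were plated with compounds from DMSO stocks and incubated 2 days at 37 °C in 5% CO2, in duplicate. Cells were fixed with cold TCA, stained with 0.4% SRB, and the bound dye was solubilized in 10 mM tris-base and read at 515 nm. The zero-day control was subtracted, and GI50 was taken from the curves.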

Series [2] deals with Nannizzia gypsea. The series can be described thus: Antifungal activity against Microsporum gypseum C 115 2000. Format: functional. The essentials: (§2)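 Dermatophytes tested by CLSI M38-A2 microdilution in MOPS-buffered RPMI-1640 at pH 7.0. Inoculum 1-5 × 10^3 CFU/mL; compounds 250 to 0.24 µg/ml in twofold steps, final DMSO <1%. Incubated at 28 °C in a moist, dark chamber and read according to control growth. MIC is the lowest concentration with complete inhibition. MFC is the lowest concentration with no growth after duplicate subculture on SDA.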

Series [3] relates to Cryptococcus neoformans. The series can be described thus: Antifungal activity against Cryptococcus neoformans ATCC 32264. The class given is functional. The essentials: (§3)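 CLSI M27-A3 broth microdilution in RPMI-1640 buffered to pH 7.0 with MOPS. Inoculum 1-5 × 10^3 CFU/mL. Compound twofold dilutions from 250 to 0.24 µg/ml, final DMSO <1%. Incubated at 35 °C in a moist, dark chamber and read at 48 h. MIC is the lowest concentration giving total growth inhibition. For MFC, 5 µL from clear wells was plated in duplicate on SDA; MFC is the lowest concentration with no growth.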

Series [4] is described as follows: Cytotoxicity against human erythrocytes assessed as hemolysis by spectrometric analysis. The class given is cell-based, Erythrocyte. The essentials: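 Human heparinized red blood cells were washed in PBS at pH 7.0 and suspended at 4% in sterile 5% glucose. Compounds from DMSO stocks were diluted in 5% glucose to final concentrations of 250 to 0.24 µg/ml and incubated with the cells at 37 °C. Released hemoglobin was read at 540 nm. HC50 is the concentration giving 50% lysis relative to the drug-free value.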

The subject of series [5] is SF-268. The series can be described thus: Cytotoxicity against human SF268 cells assessed as cell growth after 2 days by sulforhodamine B assay. The class given is functional. The settings on record: SF-268, 48 h. The essentials: as §1
In series [6] the test system is Trichophyton rubrum. The series can be described thus: Antifungal activity against Trichophyton rubrum C 113 2000. Format: functional. The essentials:
as §2

For series [7], the system named is Candida tropicalis. The series can be described thus: Antifungal activity against Candida tropicalis C 131 2000. Format: functional. In short, it runs like this:
as §3

Series [8] concerns Candida albicans. Put plainly: Antifungal activity against Candida albicans ATCC 10213. The class given is functional. The essentials: as §3
Series [9] deals with Trichophyton mentagrophytes. The series can be described thus: Antifungal activity against Trichophyton mentagrophytes ATCC 9972. The class given is functional. In short, it runs like this: as §2
Series [10] relates to Aspergillus flavus. Put plainly: Antifungal activity against Aspergillus flavus ATCC 9170. The class given is functional. The essentials: (§4)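 Broth microdilution per CLSI M38-A2 in RPMI-1640 with MOPS at pH 7.0. Inoculum 1-5 × 10^3 CFU/mL, with twofold compound dilutions spanning 250-0.24 µg/ml (final DMSO <1%). Plates incubated at 35 °C, moist and dark, and read when the control fungus had grown. MIC is total growth inhibition. MFC comes from subculturing clear wells in duplicate onto SDA.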

In series [11] the test system is Aspergillus fumigatus. Put plainly: Antifungal activity against Aspergillus fumigatus ATCC 26934. The class given is functional. The essentials: as §4
The subject of series [12] is NCI-H460. The series can be described thus: Cytotoxicity against human H460 cells assessed as cell growth after 2 days by sulforhodamine B assay. The class given is functional. The settings on record: NCI-H460, 48 h. In short, it runs like this:
as §1

Series [13] concerns Saccharomyces cerevisiae. Put plainly: Antifungal activity against Saccharomyces cerevisiae ATCC 9763. The class given is functional. In short, it runs like this:
as §3

Series [14] has as its system Aspergillus niger. The series can be described thus: Antifungal activity against Aspergillus niger ATCC 9029. The class given is functional. The essentials: as §4

Values after ≈ are worked out from the molar mass of the structure shown. Where only a bound is given, the exact number is not on record here.

As to `COc1ccc(N2C(=O)C=CC2=O)cc1OC`, the GI50 in series [1], in [5] and in [12] was more than 10 µg/mL each time. Also, the MFC was 7.81 µg/mL (≈ 33.5 µM) in [2]; 15.6 µg/mL (≈ 67 µM) in series [3]; 7.81 µg/mL (≈ 33.5 µM) in series [6]; 15.6 µg/mL (≈ 67 µM) in series [7]; 62.5 µg/mL (≈ 268 µM) in [8]; 7.81 µg/mL (≈ 33.5 µM) in [9]. Also, the minimal fungicidal concentration (MFC) stood at 125 µg/mL (≈ 536 µM) in series [10], 125 µg/mL (≈ 536 µM) in series [11], 15.6 µg/mL (≈ 67 µM) in series [13] and 125 µg/mL (≈ 536 µM) in series [14]. The MIC is 3.9 µg/mL (≈ 16.7 µM) in series [2]; 7.81 µg/mL (≈ 33.5 µM) in series [3]; 3.9 µg/mL (≈ 16.7 µM) in series [6]; 15.6 µg/mL (≈ 67 µM) in series [7]; 31.2 µg/mL (≈ 134 µM) in series [8]; 3.9 µg/mL (≈ 16.7 µM) in series [9]. Also, the MIC came out at 62.5 µg/mL (≈ 268 µM) in series [10], 62.5 µg/mL (≈ 268 µM) in series [11], 7.81 µg/mL (≈ 33.5 µM) in series [13] and 62.5 µg/mL (≈ 268 µM) in series [14]. The HC50 in series [4] was more than 250 µg/mL.
For `COc1cccc(N2C(=O)C=CC2=O)c1`, the 50% growth inhibitory concentration (GI50) in series [1], in [5] and in series [12] was more than 10 µg/mL in each case. Also, the MFC in [2] came to 7.81 µg/mL (≈ 38.4 µM); in [3], 7.81 µg/mL (≈ 38.4 µM); in series [6], 3.9 µg/mL (≈ 19.2 µM); in series [7], 62.5 µg/mL (≈ 308 µM); in [8] it was 62.5 µg/mL (≈ 308 µM); in series [9], 3.9 µg/mL (≈ 19.2 µM). The MFC in [10] came to 62.5 µg/mL (≈ 308 µM); in series [11], 62.5 µg/mL (≈ 308 µM); in series [13], 7.81 µg/mL (≈ 38.4 µM); in [14], 62.5 µg/mL (≈ 308 µM). In addition, the minimal inhibitory concentration (MIC) in [2] came out at 3.9 µg/mL (≈ 19.2 µM); in series [3], 3.9 µg/mL (≈ 19.2 µM); in series [6], 1.95 µg/mL (≈ 9.6 µM); in series [7], 15.6 µg/mL (≈ 76.9 µM); in series [8], 15.6 µg/mL (≈ 76.9 µM); in series [9] it was 1.95 µg/mL (≈ 9.6 µM). Moreover, the MIC in series [10] amounted to 31.2 µg/mL (≈ 154 µM); in series [11] it was 31.2 µg/mL (≈ 154 µM); in series [13] it was 3.9 µg/mL (≈ 19.2 µM); in series [14], 31.2 µg/mL (≈ 154 µM). The HC50 in series [4] is more than 250 µg/mL.
Regarding `CC1=CC(=O)N(c2ccccc2)C1=O`, the GI50 in series [1], in series [5] and in [12] was more than 10 µg/mL each time. Moreover, the MFC in [2] came to 15.6 µg/mL (≈ 83.5 µM); in [3], 62.5 µg/mL (≈ 334 µM); in series [6], 15.6 µg/mL (≈ 83.5 µM); in series [7], 125 µg/mL (≈ 668 µM); in series [8], 125 µg/mL (≈ 668 µM); in series [9] it was 62.5 µg/mL (≈ 334 µM). Moreover, the minimal fungicidal concentration (MFC) was 125 µg/mL (≈ 668 µM) in series [10], 62.5 µg/mL (≈ 334 µM) in series [11], 125 µg/mL (≈ 668 µM) in [13] and 250 µg/mL (≈ 1340 µM) in series [14]. In addition, the MIC in series [2] worked out at 7.81 µg/mL (≈ 41.7 µM); in series [3], 31.2 µg/mL (≈ 167 µM); in series [6] it was 7.81 µg/mL (≈ 41.7 µM); in series [7], 62.5 µg/mL (≈ 334 µM); in series [8] it was 62.5 µg/mL (≈ 334 µM); in series [9], 31.2 µg/mL (≈ 167 µM). For the same molecule, the minimum inhibitory concentration (MIC) in [10] is 62.5 µg/mL (≈ 334 µM); in [11] it was 31.2 µg/mL (≈ 167 µM); in series [13], 31.2 µg/mL (≈ 167 µM); in [14], 125 µg/mL (≈ 668 µM). Further, the concentration for 50% haemolysis (HC50) in series [4] is more than 250 µg/mL.
On to `COc1ccc(N2C(=O)C=CC2=O)cc1`, for which the concentration for 50% growth inhibition (GI50) in series [1], in series [5] and in [12] was more than 10 µg/mL each time. Moreover, the MFC in series [2] was determined as 7.81 µg/mL (≈ 38.4 µM); in series [3], 15.6 µg/mL (≈ 76.9 µM); in [6], 3.9 µg/mL (≈ 19.2 µM); in series [7], 125 µg/mL (≈ 615 µM); in [8], 125 µg/mL (≈ 615 µM); in series [9], 7.81 µg/mL (≈ 38.4 µM). Further, the minimum fungicidal concentration (MFC) in series [10] stood at 125 µg/mL (≈ 615 µM); in series [11], 125 µg/mL (≈ 615 µM); in series [13], 62.5 µg/mL (≈ 308 µM); in series [14], 62.5 µg/mL (≈ 308 µM). The minimum inhibitory concentration (MIC) in series [2] is 3.9 µg/mL (≈ 19.2 µM); in series [3] it was 15.6 µg/mL (≈ 76.9 µM); in [6], 3.9 µg/mL (≈ 19.2 µM); in series [7], 62.5 µg/mL (≈ 308 µM); in [8] it was 62.5 µg/mL (≈ 308 µM); in series [9], 3.9 µg/mL (≈ 19.2 µM). Besides, the minimal inhibitory concentration (MIC) came to 62.5 µg/mL (≈ 308 µM) in [10], 62.5 µg/mL (≈ 308 µM) in series [11], 31.2 µg/mL (≈ 154 µM) in series [13] and 31.2 µg/mL (≈ 154 µM) in series [14]. Besides, the concentration for 50% haemolysis (HC50) in series [4] is more than 250 µg/mL.

The values are drawn from ChEMBL document CHEMBL1772954, “Antifungal, cytotoxic and SAR studies of a series of N-alkyl, N-aryl and N-alkylphenyl-1,4-pyrrolediones and related compounds” (Bioorg Med Chem, 2011).
